According to ChEMBL document CHEMBL1122005, “Quantitative structure-activity relationships of aromatic esters of 1-methyl-4-piperidinol as analgesics” (1982):
Activity calls are given as the source filed them. The calls are words filed in the database; no cut-off is given here.

Organism: Mus musculus
Test: Relative Analgesic activity of compound to the N-methyl homologue assayed by the mouse hotplate method
Type: functional

Structure (SMILES)	Relative activity
CCN1CCC23c4c5ccc(O)c4O[C@H]2[C@@H](O)C=CC3(CC5)C1 (some centres undefined)	<0.1
Cc1[nH]c(C)c(C(=O)OC2CCN(CCc3ccccc3)CC2)c1C	0.3
CCN1CCC(OC(=O)c2c(C)[nH]c(C)c2C)CC1	0.5
Oc1ccc2c3c1O[C@H]1[C@@H](O)C=CC4(CC2)CN(CCc2ccccc2)CCC314 (some centres undefined)	6
Cc1[nH]c(C)c(C(=O)OC2CCN(Cc3ccccc3)CC2)c1C	0.8
CN1CCC23c4c5ccc(O)c4O[C@H]2[C@@H](O)C=CC3(CC5)C1 (some centres undefined)	1
Cc1[nH]c(C)c(C(=O)OC2CCN(C)CC2)c1C	1
Oc1ccc2c3c1O[C@H]1[C@@H](O)C=CC4(CC2)CN(Cc2ccccc2)CCC314 (some centres undefined)	<0.1
CCOC(=O)C1(c2ccccc2)CCN(C)CC1 [MEPERIDINE]	1

Organism: Mus musculus
Test: Analgesic activity assayed with the mouse hotplate method
Type: functional
Outline: (§1)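 Mouse hot-plate test. Compounds were given subcutaneously as water-soluble HCl salts. The ED50 is expressed in mmol/kg, and potency is given as log(1/C), where C is the ED50 in mmol/kg.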

Structure (SMILES)	Log 1/C
Cc1cc(C)c(C(=O)OC2CCN(C)CC2)c(C)c1	1.55
CN1CCC(OC(=O)c2ccccc2F)CC1	1.41
Cc1ccc(C(=O)OC2CCN(C)CC2)cc1F	1.32
COc1cc(C(=O)OC2CCN(C)CC2)ccc1C	1.4
CN1CCC(OC(=O)c2ccccc2Br)CC1	1.21
Cc1ccccc1C(=O)OC1CCN(C)CC1	1.48
COc1ccc(C(=O)OC2CCN(C)CC2)cc1	1.43
CCOc1ccc(C(=O)OC2CCN(C)CC2)cc1	1.72
CN1CCC(OC(=O)c2ccc(-c3ccccc3)cc2)CC1	0.85
COc1cccc(OC)c1C(=O)OC1CCN(C)CC1	0.63
COc1cc(C(=O)OC2CCN(C)CC2)cc(OC)c1OC	1.35
CN1CCC(OC(=O)c2ccc([N+](=O)[O-])cc2)CC1	1.14
CN1CCC(OC(=O)c2cccc(C#N)c2)CC1	1.39
CN1CCC(OC(=O)c2ccccc2[N+](=O)[O-])CC1	1.48
Cc1ccc(C)c(C(=O)OC2CCN(C)CC2)c1	1.36
CN1CCC(OC(=O)c2ccccc2Cl)CC1	1.25
CN1CCC(OC(=O)c2cccc(F)c2)CC1	1.26
CN1CCC(OC(=O)c2ccccc2C(F)(F)F)CC1	1.49
Cc1ccc(C(=O)OC2CCN(C)CC2)cc1	1.17

Structure (SMILES)	Log 1/C
CN1CCC(OC(=O)c2ccc3c(c2)OCO3)CC1	1.61
CN1CCC(OC(=O)c2ccc(Cl)cc2)CC1	1.11
Cc1cc(C)c(C(=O)OC2CCN(C)CC2)cc1C	1.17
CN1CCC(OC(=O)c2ccc(C#N)cc2)CC1	1.65
Cc1cccc(C)c1C(=O)OC1CCN(C)CC1	1.27
CN1CCC(OC(=O)c2ccc(Cl)c(Cl)c2)CC1	1.08
CCCCOc1ccc(C(=O)OC2CCN(C)CC2)cc1	1.58
COc1cccc(C(=O)OC2CCN(C)CC2)c1	1.67
COc1cccc(C(=O)OC2CCN(C)CC2)c1OC	1.55
CN1CCC(OC(=O)c2ccc(C(C)(C)C)cc2)CC1	1.13
CN1CCC(OC(=O)c2ccc(F)cc2)CC1	1.38
Cc1cc(C)cc(C(=O)OC2CCN(C)CC2)c1	1.07
CN1CCC(OC(=O)c2ccccc2Cc2ccccc2)CC1	1.28
COc1cc(OC)c(C(=O)OC2CCN(C)CC2)c(OC)c1	1.47
CN1CCC(OC(=O)c2ccccc2)CC1	1.43
COc1ccc(C(=O)OC2CCN(C)CC2)cc1OC	1.91
COc1ccccc1C(=O)OC1CCN(C)CC1	1.43
COc1cc(OC)cc(C(=O)OC2CCN(C)CC2)c1	1.53
CN1CCC(OC(=O)c2cccc(O)c2)CC1	1.21

Organism: Mus musculus
Test: Analgesic activity of compound assayed by the mouse hotplate method was determined as log(1/C); Inactive
Type: functional, organism-based

Structure (SMILES)	Log 1/C
CN1CCC(OC(=O)c2ccc(I)cc2)CC1	inactive
Cc1cccc(C(=O)OC2CCN(C)CC2)c1	inactive
CN1CCC(OC(=O)c2ccccc2C#N)CC1	inactive
CN1CCC(OC(=O)c2cc(I)cc(I)c2I)CC1	inactive

Organism: Mus musculus
Test: Analgesic activity of compound assayed by the mouse hotplate method was determined as ED50.
Type: functional
Outline: as §1

Structure (SMILES)	ED50 [mg/kg]
Cc1[nH]c(C)c(C(=O)OC2CCN(CCc3ccccc3)CC2)c1C	20
CCN1CCC(OC(=O)c2c(C)[nH]c(C)c2C)CC1	10.4
Cc1[nH]c(C)c(C(=O)OC2CCN(Cc3ccccc3)CC2)c1C	6.3
Cc1[nH]c(C)c(C(=O)OC2CCN(C)CC2)c1C	4.9

Organism: Mus musculus
Test: Analgesic activity of compound assayed by the mouse hotplate method was determined as log(1/C); Activity observed in 4-5 out of 10 mice tested
Type: functional
Outline: as §1

Structure (SMILES)	Log 1/C
CCc1ccccc1C(=O)OC1CCN(C)CC1	1.15
Cc1ccc(C(=O)OC2CCN(C)CC2)cc1C	1.15
CN1CCC(OC(=O)c2ccccc2Oc2ccccc2)CC1	1.24
CCOc1ccccc1C(=O)OC1CCN(C)CC1	1.18
CN1CCC(OC(=O)c2ccccc2-c2ccccc2)CC1	1.52
CN1CCC(OC(=O)c2ccccc2CCc2ccccc2)CC1	0.86

Organism: Mus musculus
Test: Analgesic activity of compound assayed by the mouse hotplate method was determined
Type: functional
Outline: as §1

Structure (SMILES)	Log 1/C
Cc1[nH]c(C)c(C(=O)OC2CCN(C)CC2)c1C	1.87

Organism: Mus musculus
Test: Relative Analgesic activity of compound to the N-substituted normeperidine assayed by the mouse hotplate method
Type: functional

Structure (SMILES)	Relative activity
CCOC(=O)C1(c2ccccc2)CCN(CCCCc2ccccc2)CC1	2.8
Oc1ccc2c3c1O[C@H]1[C@@H](O)C=CC4(CC2)CN(CCCCc2ccccc2)CCC314 (some centres undefined)	0.3
CCOC(=O)C1(c2ccccc2)CCN(C/C=C/c2ccccc2)CC1	40
CCOC(=O)C1(c2ccccc2)CCN(Cc2ccccc2)CC1	<0.5
CCOC(=O)C1(c2ccccc2)CCN(CC)CC1	0.5
CCOC(=O)C1(c2ccccc2)CCN(CCc2ccccc2)CC1 [PHENERIDINE]	2.6
Oc1ccc2c3c1O[C@H]1[C@@H](O)C=CC4(CC2)CN(C/C=C/c2ccccc2)CCC314 (some centres undefined)	<0.1
